Experiments:
gmAhr1a [1] = target: T1, gmAhr1a (Gadus morhua, UniProt A0A6H1Z2L5); assay: XRE luciferase reporter gene assay in COS-7 cells, gmAhr1a with gmArnt1; type: cell-based, Atlantic cod (Gadus morhua); conditions: for Activation of transcription of XRE-controlled luciferase reporter gene: increasing concentrations; for Shape of concentration-response: at higher concentrations
T1 sequence (A0A6H1Z2L5 1-957): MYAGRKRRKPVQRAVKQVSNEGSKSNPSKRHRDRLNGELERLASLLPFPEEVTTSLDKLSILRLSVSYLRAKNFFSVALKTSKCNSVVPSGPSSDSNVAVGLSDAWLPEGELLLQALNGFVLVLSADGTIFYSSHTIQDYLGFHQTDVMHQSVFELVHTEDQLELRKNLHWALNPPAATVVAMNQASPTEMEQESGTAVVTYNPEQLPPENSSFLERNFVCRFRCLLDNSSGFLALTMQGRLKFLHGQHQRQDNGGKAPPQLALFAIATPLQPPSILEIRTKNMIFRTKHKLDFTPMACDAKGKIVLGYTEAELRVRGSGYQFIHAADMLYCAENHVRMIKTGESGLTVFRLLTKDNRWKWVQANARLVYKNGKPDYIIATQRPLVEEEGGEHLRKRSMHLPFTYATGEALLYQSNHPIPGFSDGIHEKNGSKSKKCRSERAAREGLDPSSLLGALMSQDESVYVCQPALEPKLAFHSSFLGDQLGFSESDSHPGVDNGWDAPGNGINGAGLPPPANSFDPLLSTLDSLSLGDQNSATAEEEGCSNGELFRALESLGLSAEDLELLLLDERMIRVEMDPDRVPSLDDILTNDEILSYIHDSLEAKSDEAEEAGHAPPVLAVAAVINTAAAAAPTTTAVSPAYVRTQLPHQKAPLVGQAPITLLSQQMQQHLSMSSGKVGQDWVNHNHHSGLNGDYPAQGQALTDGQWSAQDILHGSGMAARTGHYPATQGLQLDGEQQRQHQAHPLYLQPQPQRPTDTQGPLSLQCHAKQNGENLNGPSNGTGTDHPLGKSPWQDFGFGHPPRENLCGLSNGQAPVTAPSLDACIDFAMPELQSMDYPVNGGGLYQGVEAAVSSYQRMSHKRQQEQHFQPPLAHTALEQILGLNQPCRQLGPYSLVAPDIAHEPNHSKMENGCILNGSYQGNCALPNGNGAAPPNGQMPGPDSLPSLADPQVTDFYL

gmAhr2a [2] = target: T2, gmAhr2a (Gadus morhua, UniProt A0A6H1Z3G8); assay: XRE luciferase reporter gene assay in COS-7 cells, gmAhr2a with gmArnt1; type: cell-based, Atlantic cod (Gadus morhua); conditions: for Activation of transcription of XRE-controlled luciferase reporter gene: increasing concentrations
T2 sequence (A0A6H1Z3G8 1-1127): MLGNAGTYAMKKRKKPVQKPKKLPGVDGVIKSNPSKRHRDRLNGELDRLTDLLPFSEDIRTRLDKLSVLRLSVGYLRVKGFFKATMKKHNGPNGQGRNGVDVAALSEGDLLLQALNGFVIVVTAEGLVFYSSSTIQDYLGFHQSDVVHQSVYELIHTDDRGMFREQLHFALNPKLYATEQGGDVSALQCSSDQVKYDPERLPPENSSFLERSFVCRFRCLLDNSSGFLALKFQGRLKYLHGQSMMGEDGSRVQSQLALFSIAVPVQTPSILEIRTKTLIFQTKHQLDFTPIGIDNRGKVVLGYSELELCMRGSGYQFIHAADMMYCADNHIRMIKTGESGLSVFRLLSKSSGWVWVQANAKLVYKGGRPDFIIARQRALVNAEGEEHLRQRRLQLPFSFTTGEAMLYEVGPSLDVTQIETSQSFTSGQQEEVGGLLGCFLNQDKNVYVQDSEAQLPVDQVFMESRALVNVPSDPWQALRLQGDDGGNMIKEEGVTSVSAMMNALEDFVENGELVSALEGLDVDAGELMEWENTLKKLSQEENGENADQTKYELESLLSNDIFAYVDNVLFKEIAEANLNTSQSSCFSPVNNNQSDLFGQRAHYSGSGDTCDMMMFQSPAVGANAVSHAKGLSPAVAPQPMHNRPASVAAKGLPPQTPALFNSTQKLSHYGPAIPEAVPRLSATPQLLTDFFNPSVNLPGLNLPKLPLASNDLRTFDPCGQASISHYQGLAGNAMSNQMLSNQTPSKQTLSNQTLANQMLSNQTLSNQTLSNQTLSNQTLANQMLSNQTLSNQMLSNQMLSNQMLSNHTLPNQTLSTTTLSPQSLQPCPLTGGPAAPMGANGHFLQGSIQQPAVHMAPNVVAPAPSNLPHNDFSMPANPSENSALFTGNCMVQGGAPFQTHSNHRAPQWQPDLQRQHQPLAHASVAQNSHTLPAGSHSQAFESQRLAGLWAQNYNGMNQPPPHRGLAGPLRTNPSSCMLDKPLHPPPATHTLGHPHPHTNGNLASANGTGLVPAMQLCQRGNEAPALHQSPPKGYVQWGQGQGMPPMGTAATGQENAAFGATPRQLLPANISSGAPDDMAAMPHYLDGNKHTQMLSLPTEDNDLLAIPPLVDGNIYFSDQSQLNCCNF

gmahr1a and gmahr2a = assay: Ex vivo precision-cut liver slices, gmahr1a and gmahr2a mRNA expression; type: cell-based, Atlantic cod (Gadus morhua); conditions: cod liver slices ex vivo, increasing concentrations
cyp1a = assay: Ex vivo precision-cut liver slices, cyp1a mRNA expression by qPCR; type: cell-based, Atlantic cod (Gadus morhua); conditions: cod liver slices ex vivo, 1 nM was the lowest concentration used
COS-7 cells = assay: Cytotoxicity in COS-7 cells; type: cell-based, simian; conditions: for TCDD the effect is at the highest concentration
gmAhr1a [3] = target: T1, gmAhr1a; assay: Velocity sedimentation radioligand binding to in vitro expressed gmAhr1a; set-up: species or system Atlantic cod (Gadus morhua); conditions: single concentration, qualitative
gmAhr2a [4] = target: T2, gmAhr2a; assay: Velocity sedimentation radioligand binding to in vitro expressed gmAhr2a; set-up: species or system Atlantic cod (Gadus morhua); conditions: [3H]BNF 10 nM, single concentration, qualitative
fhAhr2a = assay: Velocity sedimentation radioligand binding to in vitro expressed fhAhr2a; set-up: species or system Fundulus heteroclitus; conditions: single concentration, qualitative
[5] = test system: precision-cut liver slices; assay: Viability of precision-cut liver slices; type: cell-based, Atlantic cod (Gadus morhua); conditions: 100 nM
Method in brief: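 Precision-cut liver slices from juvenile Atlantic cod of both sexes (about 1.5–2 years old; tank-held in natural seawater at 9 °C, 12:12 h light/dark). Slices were exposed to Ahr agonist test compounds in 0.01% DMSO, with n=5–7 per compound. Viability was read by MTT reduction and cytotoxicity by LDH release.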

Row | Structure (SMILES) | Activation of transcription of XRE-controlled luciferase reporter gene (gmAhr1a [1]; COS-7 cells, gmAhr1a) | Activation of transcription of XRE-controlled luciferase reporter gene (gmAhr2a [2]; COS-7 cells, gmAhr2a) | Alterations in the expression of gmahr1a and gmahr2a (gmahr1a and gmahr2a) | EC50 (in words) (gmAhr1a [1]; COS-7 cells, gmAhr1a, luciferase reporter) | Shape of concentration-response (gmAhr1a [1]; gmAhr1a) | EC50 (in words) (gmAhr2a [2]; COS-7 cells, gmAhr2a, luciferase reporter) | Concentration at which cyp1a expression was induced (cyp1a) [nM] | Cell viability (COS-7 cells) | Specific binding of [3H]BNF (gmAhr1a [3]; [3H]BNF 10 nM) | Specific binding of [3H]BNF (gmAhr2a [4]) | Specific binding of [3H]BNF (fhAhr2a; [3H]BNF 10 nM) | Specific binding of [3H]TCDD (gmAhr1a [3]; [3H]TCDD 2 nM) | Specific binding of [3H]TCDD (fhAhr2a; [3H]TCDD 2 nM) | EC50 (gmAhr1a [1]) [nM] | Emax (gmAhr1a [1]; gmAhr1a compared with gmAhr2a) | EC50 (gmAhr2a [2]) [nM] | Viability of liver slices [5]
1 | c1ccc2c(c1)cc1ccc3cccc4ccc2c1c34 [B[a]P] | activated | activated | no significant differences in transcript levels |  |  |  |  |  |  |  |  |  |  |  |  |  | 
2 | O=Cc1c2[nH]c3ccccc3c2cc2[nH]c3ccccc3c12 [FICZ, 6-formylindolo[3,2-b]carbazole] | activated | activated |  | picomolar range | bi-phasic concentration-response | picomolar range | 1 | no significant alterations in cell viabilities |  |  |  |  |  |  |  |  | 
3 | Clc1ccc(-c2cc(Cl)c(Cl)c(Cl)c2)cc1Cl [PCB126, 3,3′,4,4′,5-pentachlorobiphenyl] | activated | activated |  |  |  |  |  |  |  |  |  |  |  |  |  |  | 
4 | O=c1cc(-c2ccccc2)oc2ccc3ccccc3c12 [BNF, β-naphthoflavone] | activated | activated |  |  | tendencies to a biphasic concentration-response |  |  | no significant alterations in cell viabilities | highest amount of specific binding | only weak or no specific binding | only weak or no specific binding |  |  |  |  |  | 
5 | Clc1cc2c(cc1Cl)Oc1cc(Cl)c(Cl)cc1O2 [TCDD, 2,3,7,8-Tetrachlorodibenzo-p-dioxin] | activated | activated | no significant differences in transcript levels |  |  |  | 1 | slight reduction in cell viability |  |  |  | Specific binding of [^3H]TCDD was observed | Specific binding of [^3H]TCDD was observed | ~1 | very similar | ~10 | reduced viability
